Data from ChEMBL document CHEMBL4257566, “Design, synthesis and structure-based optimization of novel isoxazole-containing benzamide derivatives as FtsZ modulators” (Eur J Med Chem, 2018).
In brackets after ≈: the same amount, converted by molar mass.

What was measured:
[1] = test system: Bacillus subtilis; experiment: Antibacterial activity against Bacillus subtilis ATCC 9372 after 24 hrs by broth microdilution based CLSI method; type: functional; details: ATCC 9372, 24 h
[2] = test system: Bacillus pumilus; experiment: Antibacterial activity against Bacillus pumilus CMCC63202 after 24 hrs by broth microdilution based CLSI method; type: functional; details: CMCC63202, 24 h
[3] = test system: Staphylococcus aureus; experiment: Antibacterial activity against Staphylococcus aureus ATCC 25923 after 24 hrs by broth microdilution based CLSI method; type: functional; details: ATCC 25923, 24 h
[4] = test system: Staphylococcus aureus; experiment: Antibacterial activity against methicillin-resistant Staphylococcus aureus ATCC 43300 after 24 hrs by broth microdilution based CLSI method; type: functional; details: ATCC 43300, 24 h
[5] = test system: Staphylococcus aureus; experiment: Antibacterial activity against clinical isolate of penicillin-resistant Staphylococcus aureus after 24 hrs by broth microdilution based CLSI method; type: functional
[6] = test system: Escherichia coli; experiment: Antibacterial activity against Escherichia coli ATCC 25922 after 24 hrs by broth microdilution based CLSI method; type: functional; details: ATCC 25922, 24 h
[7] = test system: Pseudomonas aeruginosa; experiment: Antibacterial activity against Pseudomonas aeruginosa ATCC 27853 after 24 hrs by broth microdilution based CLSI method; type: functional; details: ATCC 27853, 24 h
[8] = test system: Staphylococcus aureus; experiment: Antibacterial activity against Staphylococcus aureus; type: functional
Procedure, shortened: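 CLSI broth microdilution: log-phase bacteria added to 2-fold serial dilutions (64 to 0.125 µg/mL) in cation-adjusted Mueller-Hinton broth, incubated aerobically 24 h at 37 °C. MIC read by turbidity as the last well showing no growth.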

[9] = test system: HeLa; experiment: Cytotoxicity in human HeLa cells assessed as reduction in cell viability after 36 hrs by MTT assay; type: cell-based
Procedure, shortened: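 HeLa cells seeded at 10⁴ cells/well and left overnight, then exposed to compound for 36 h. MTT (5 mg/mL solution) added for 4 h at 37 °C, medium replaced by DMSO for 10 min, absorbance read at 570 nm.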

[10] = test system: Bacillus subtilis; experiment: Potency index, ratio of PC190723 MIC to test compound MIC for antibacterial activity against Bacillus subtilis ATCC 9372 after 24 hrs by broth microdilution based CLSI method

| SMILES | MIC [1] [µg/mL] | MIC [2] [µg/mL] | MIC [3] [µg/mL] | MIC [4] [µg/mL] | MIC [5] [µg/mL] | MIC [6] [µg/mL] | MIC [7] [µg/mL] | MIC [8] [µg/mL] | IC50 [9] [µg/mL] | Ratio [10] |
| --- | --- | --- | --- | --- | --- | --- | --- | --- | --- | --- |
| NC(=O)c1c(F)ccc(OCc2nc3cc(Cl)cnc3s2)c1F | 0.5 (≈ 1.41 µM) | 0.5 (≈ 1.41 µM) | 1 (≈ 2.81 µM) | 1 (≈ 2.81 µM) | 1 (≈ 2.81 µM) | > 64 | > 64 | 1 (≈ 2.81 µM) |  |  |
| Nc1nonc1C(=O)N/N=C/c1cc(Cl)cc(Cl)c1O |  |  |  |  |  |  |  | 16 (≈ 50.6 µM) |  |  |
| NC(=O)c1c(F)ccc(OCc2ccccc2)c1F |  |  |  |  |  |  |  | 32 (≈ 122 µM) |  |  |
| CCCCC(CC)COc1ccc(F)c(C(N)=O)c1F (configuration not stated) |  |  |  |  |  |  |  | 4 (≈ 14 µM) |  |  |
| Cc1cc(C(C)(C)C)cc(C)c1-c1cc(COc2ccc(F)c(C(N)=O)c2F)no1 | > 64 | 0.06 (≈ 0.145 µM) | 1 (≈ 2.41 µM) | 2 (≈ 4.83 µM) | 2 (≈ 4.83 µM) | > 64 | > 64 |  | > 128 |  |
| CC(C)(C)c1ccc(-c2ccc(CNC(=N)N)cc2)cc1 |  |  |  |  |  |  |  | 1 (≈ 3.55 µM) |  |  |
| NC(=O)c1c(F)ccc(OCc2cc(-c3cccs3)no2)c1F | 32 (≈ 95.1 µM) | > 64 | > 64 | > 64 | > 64 | > 64 | > 64 |  |  |  |
| CCCOc1cccc(-c2cc(COc3ccc(F)c(C(N)=O)c3F)on2)c1 | 64 (≈ 165 µM) | > 64 | > 64 | > 64 | > 64 | > 64 | > 64 |  |  |  |
| NC(=O)c1c(F)ccc(OCc2cc(-c3ccc(Cl)cc3)no2)c1F | 4 (≈ 11 µM) | > 64 | > 64 | > 64 | > 64 | > 64 | > 64 |  |  |  |
| NC(=O)c1c(F)ccc(OCc2cc(/C=C/c3ccccc3)no2)c1F | 8 (≈ 22.5 µM) | > 64 | > 64 | > 64 | > 64 | > 64 | > 64 |  |  |  |
| NC(=O)c1c(F)ccc(OCc2cc(-c3ccco3)no2)c1F | 32 (≈ 99.9 µM) | > 64 | > 64 | > 64 | > 64 | > 64 | > 64 |  |  |  |
| CC(C)(C)c1ccc(-c2cc(CCOc3ccc(F)c(C(N)=O)c3F)no2)cc1 | > 64 | > 64 | > 64 | > 64 | > 64 | > 64 | > 64 |  |  |  |
| CCCCc1ccc(-c2cc(COc3ccc(F)c(C(N)=O)c3F)no2)cc1 | 0.06 (≈ 0.155 µM) | > 64 | > 64 | > 64 | > 64 | > 64 | > 64 |  |  |  |
| NC(=O)c1c(F)ccc(OCc2cc(-c3ccc(C4CCCCC4)cc3)no2)c1F | > 64 | > 64 | > 64 | > 64 | > 64 | > 64 | > 64 |  |  |  |
| NC(=O)c1c(F)ccc(OCc2cc(-c3cccc(Cl)c3)on2)c1F | 8 (≈ 21.9 µM) | > 64 | > 64 | > 64 | > 64 | > 64 | > 64 |  |  |  |
| COc1ccc(-c2cc(COc3ccc(F)c(C(N)=O)c3F)on2)cc1 | 3 (≈ 8.33 µM) | > 64 | 64 (≈ 178 µM) | 4 (≈ 11.1 µM) | > 64 | > 64 | > 64 |  |  |  |
| CN(C)c1ccc(-c2cc(COc3ccc(F)c(C(N)=O)c3F)on2)cc1 | > 64 | > 64 | > 64 | > 64 | > 64 | > 64 | > 64 |  |  |  |
| NC(=O)c1c(F)ccc(OCc2cc(-c3ccccc3)on2)c1F | 64 (≈ 194 µM) | > 64 | > 64 | > 64 | > 64 | > 64 | > 64 |  |  |  |
| COc1ccc(-c2cc(COc3ccc(F)c(C(N)=O)c3F)on2)cc1OC | > 64 | > 64 | > 64 | > 64 | > 64 | > 64 | > 64 |  |  |  |
| CC(C)(C)c1ccc(-c2onc(COc3ccc(F)c(C(N)=O)c3F)c2Br)cc1 | 1 (≈ 2.15 µM) | 1 (≈ 2.15 µM) | > 64 | > 64 | > 64 | > 64 | > 64 |  |  |  |
| CCCCc1ccc(-c2cc(COc3ccc(F)c(C(N)=O)c3F)on2)cc1 | 0.03 (≈ 0.0776 µM) | 0.25 (≈ 0.647 µM) | > 64 | 2 (≈ 5.18 µM) | > 64 | > 64 | > 64 |  |  | >16 |
| NC(=O)c1c(F)ccc(OCc2cc(-c3ccc(-c4cccc5ccccc45)cc3)no2)c1F | > 64 | > 64 | > 64 | > 64 | > 64 | > 64 | > 64 |  |  |  |
| N#Cc1ccc(-c2cc(COc3ccc(F)c(C(N)=O)c3F)on2)cc1 | 64 (≈ 180 µM) | > 64 | > 64 | > 64 | > 64 | > 64 | > 64 |  |  |  |
| NC(=O)c1c(F)ccc(OCc2cc(-c3ccccc3Cl)no2)c1F | 8 (≈ 21.9 µM) | 16 (≈ 43.9 µM) | > 64 | > 64 | > 64 | > 64 | > 64 |  |  |  |
| NC(=O)c1c(F)ccc(OCc2cc(-c3ccccc3)no2)c1F | 64 (≈ 194 µM) | > 64 | > 64 | > 64 | > 64 | > 64 | > 64 |  |  |  |
| CCCOc1ccc(-c2cc(COc3ccc(F)c(C(N)=O)c3F)no2)cc1 | > 64 | > 64 | > 64 | > 64 | > 64 | > 64 | > 64 |  |  |  |
| NC(=O)c1c(F)ccc(OCc2cc(-c3ccc(-c4ccccn4)cc3)no2)c1F | 64 (≈ 157 µM) | > 64 | > 64 | > 64 | > 64 | > 64 | > 64 |  |  |  |
| NC(=O)c1c(F)ccc(OCc2cc(-c3cccc(Cl)c3)no2)c1F | 8 (≈ 21.9 µM) | > 64 | > 64 | > 64 | > 64 | > 64 | > 64 |  |  |  |
| NC(=O)c1c(F)ccc(OCc2cc(-c3ccc(Cl)c(Cl)c3)on2)c1F | > 64 | > 64 | > 64 | > 64 | > 64 | > 64 | > 64 |  |  |  |
